Results reported in article PMC10616755 (RSC Advances, 2023).
Read-outs that look alike come from different tables or passages of the source.

How the values were obtained:
HCT-116 [1] = assay: MTT cytotoxicity assay, HCT-116; assay type: cell-based, human; conditions: for Cytotoxicity grade HCT-116: grade in words in text; for SI (HCT-116): selectivity index WI-38 vs HCT-116
In short: (§1)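 MTT viability assay on human HCT-116 and MCF-7 lines. Each test compound was run at 100, 50, 25, 12.5, 6.25, 3.125 and 1.56 μM, with IC50 determined per cell line.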

MCF-7 [2] = assay: MTT cytotoxicity assay, MCF-7; assay type: cell-based, human; conditions: for Cytotoxicity grade MCF-7: grade in words in text; for SI (MCF-7): selectivity index WI-38 vs MCF-7
In short: as §1

WI-38 = assay: MTT cytotoxicity on normal lung fibroblast; assay type: cell-based, human; conditions: read-out: Cytotoxicity on WI-38 IC50; normal cell line, MTT assay
[3] = MTT cytotoxicity on normal lung fibroblast; assay type: cell-based, human; conditions: human, WI-38 normal lung fibroblast cells
VEGFR-2 = VEGFR-2 (Homo sapiens, UniProt P35968); assay: VEGFR-2; assay type: biochemical; conditions: VEGFR-2 inhibitory activity IC50
Sequence of VEGFR-2 (P35968 20-1356): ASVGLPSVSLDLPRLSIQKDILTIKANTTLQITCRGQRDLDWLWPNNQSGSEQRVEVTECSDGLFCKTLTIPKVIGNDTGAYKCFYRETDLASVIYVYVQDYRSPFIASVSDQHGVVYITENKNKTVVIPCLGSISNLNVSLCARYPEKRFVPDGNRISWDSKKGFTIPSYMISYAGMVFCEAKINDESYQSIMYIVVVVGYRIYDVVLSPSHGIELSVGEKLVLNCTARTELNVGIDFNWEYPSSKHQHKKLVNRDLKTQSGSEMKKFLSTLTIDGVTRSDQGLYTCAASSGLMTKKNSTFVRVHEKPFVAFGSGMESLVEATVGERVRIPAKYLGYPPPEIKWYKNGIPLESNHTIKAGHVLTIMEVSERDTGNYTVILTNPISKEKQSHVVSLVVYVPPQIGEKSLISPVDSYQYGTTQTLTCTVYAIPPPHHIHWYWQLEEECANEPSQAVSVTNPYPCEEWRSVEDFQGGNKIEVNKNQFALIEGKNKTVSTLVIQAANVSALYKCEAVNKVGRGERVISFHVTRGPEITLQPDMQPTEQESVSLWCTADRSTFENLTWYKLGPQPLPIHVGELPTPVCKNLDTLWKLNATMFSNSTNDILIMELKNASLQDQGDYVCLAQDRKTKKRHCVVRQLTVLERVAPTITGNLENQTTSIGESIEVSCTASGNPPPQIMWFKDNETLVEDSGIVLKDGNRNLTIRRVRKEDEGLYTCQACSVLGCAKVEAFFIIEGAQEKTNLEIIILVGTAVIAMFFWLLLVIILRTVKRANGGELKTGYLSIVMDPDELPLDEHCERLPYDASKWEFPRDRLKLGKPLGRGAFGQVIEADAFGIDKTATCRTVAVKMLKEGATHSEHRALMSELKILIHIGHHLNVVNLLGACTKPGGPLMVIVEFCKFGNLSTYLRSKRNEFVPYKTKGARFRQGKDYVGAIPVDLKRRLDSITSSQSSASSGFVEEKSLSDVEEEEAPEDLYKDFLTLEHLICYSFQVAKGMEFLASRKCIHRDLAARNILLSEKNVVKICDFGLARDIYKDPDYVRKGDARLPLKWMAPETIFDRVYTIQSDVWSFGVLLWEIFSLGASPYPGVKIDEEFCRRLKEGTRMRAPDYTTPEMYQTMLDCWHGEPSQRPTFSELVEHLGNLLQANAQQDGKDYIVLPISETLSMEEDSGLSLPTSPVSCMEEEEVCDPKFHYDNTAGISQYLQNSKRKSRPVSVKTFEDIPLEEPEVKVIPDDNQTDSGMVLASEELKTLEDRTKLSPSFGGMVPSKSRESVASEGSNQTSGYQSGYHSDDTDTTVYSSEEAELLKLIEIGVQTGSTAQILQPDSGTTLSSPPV

HCT-116 [4] = conditions: read-out: Cytotoxic activity IC50 HCT-116, cited from earlier work
MCF-7 [5] = conditions: read-out: Cytotoxic activity IC50 MCF-7, cited from earlier work
BAX = BAX level; assay type: cell-based; conditions: control = 1
BCL2 = BCL2 level; assay type: cell-based; conditions: control = 1
caspase-3 = assay: Active caspase-3 level; assay type: cell-based, human
p53 = assay: Active p53 level; assay type: cell-based, human
[6] = read-out: Cytotoxic activity IC50 HCT-116, MTT assay
[7] = read-out: Cytotoxic activity IC50 MCF-7, MTT assay
[8] = Homo sapiens, HCT-116, read-out: Cytotoxic activity IC50 HCT-116
[9] = Homo sapiens, MCF7, read-out: Cytotoxic activity IC50 MCF-7
[10] = sorafenib reference value ref 36
[11] = sunitinib reference value ref 34,35

Question: With “2,4-Dichloro-N′-(3-(6-chloro-3-oxo-3,4-dihydroquinoxalin-2-yl)-propanoyl) benzohydrazide [Compound 19]” as the compound, how does the “Cytotoxicity grade HCT-116” value (HCT-116 [1]) read?
Answer: The value was “very strong (1–10 (very strong))”.

Question: And the IC50 (HCT-116 [1]; [6])?
Answer: The IC50 was 6.18 ± 2.1 µM.

Question: What about the “SI (HCT-116)” value (HCT-116 [1]) of the same compound?
Answer: Its value is 11.58.

Question: And the “Cytotoxicity grade MCF-7” value (MCF-7 [2])?
Answer: The value was “very strong (1–10 (very strong))”.

Question: What about the IC50 (MCF-7 [2]; [7]) of the same compound?
Answer: Its IC50 is 5.11 ± 0.8 µM.

Question: And the “SI (MCF-7)” value (MCF-7 [2])?
Answer: The value was 14.01.

Question: What about the IC50 (WI-38) of the same compound?
Answer: The IC50 was 71.6 ± 2.8 µM.

Question: Which IC50 (HCT-116 [1]; [6]) does the source give for “2-(2-(3-(6-Chloro-3-oxo-3,4-dihydroquinoxalin-2-yl)propanoyl)hydrazine-1-carbonyl) benzoic acid [Compound 21]” here?
Answer: The IC50 was 48.2 ± 2.7 µM.

Question: What about the IC50 (MCF-7 [2]; [7]) of the same compound?
Answer: The IC50 was 41.5 ± 2.5 µM.

Question: For “4-(3-(6-Chloro-1,2-dihydro-2-oxoquinoxalin-3-yl)propaneamido)-4-oxobutanoic acid [Compound 20]”, which IC50 (HCT-116 [1]; [6]) is on record?
Answer: Its IC50 is 26.4 ± 3.8 µM.

Question: What about the “SI (HCT-116)” value (HCT-116 [1]) of the same compound?
Answer: The value was 3.52.

Question: And the IC50 (MCF-7 [2]; [7])?
Answer: Its IC50 is 10.2 ± 3.3 µM.

Question: And the “SI (MCF-7)” value (MCF-7 [2])?
Answer: Its value is 9.15.

Question: What about the IC50 (WI-38) of the same compound?
Answer: The IC50 was 93 ± 2.2 µM.

Question: Which results are given for `O=C(CCc1nc2cc(Cl)ccc2[nH]c1=O)Nc1ccccc1` [Compound 5, 3-(6-Chloro-1,2-dihydro-2-oxoquinoxalin-3-yl)-N-phenylpropanamide]?
Answer: IC50 (HCT-116 [1]; [8]): 45.5 ± 2.7 µM; Cytotoxicity grade HCT-116 (HCT-116 [1]): moderate (21–50 (moderate)); IC50 (MCF-7 [2]; [9]): 39 ± 2.4 µM; Cytotoxicity grade MCF-7 (MCF-7 [2]): moderate (21–50 (moderate))

Question: For `O=C(CCc1nc2cc(Cl)ccc2[nH]c1=O)Nc1ccccc1O` [Compound 9, 3-(6-Chloro-1,2-dihydro-2-oxoquinoxalin-3-yl)-N-(2-hydroxyphenyl)propanamide], which IC50 (HCT-116 [1]; [8]) is on record?
Answer: The IC50 was 7.19 ± 0.7 µM.

Question: And the “SI (HCT-116)” value (HCT-116 [1])?
Answer: Its value is 11.98.

Question: And the IC50 (MCF-7 [2]; [9])?
Answer: Its IC50 is 6.92 ± 0.5 µM.

Question: What about the “SI (MCF-7)” value (MCF-7 [2]) of the same compound?
Answer: Its value is 12.44.

Question: What about the IC50 [3] of the same compound?
Answer: The IC50 was 86.1 ± 4.1 µM.

Question: What about the IC50 (VEGFR-2) of the same compound?
Answer: The IC50 was 0.131 µM.

Question: For `Cc1ccc(NC(=O)CCc2nc3cc(Cl)ccc3[nH]c2=O)cc1` [Compound 11, 3-(6-Chloro-1,2-dihydro-2-oxoquinoxalin-3-yl)-N-p-tolylpropanamide], which IC50 (HCT-116 [1]; [8]) is on record?
Answer: The IC50 was 61.4 ± 3.4 µM.

Question: And the IC50 (MCF-7 [2]; [9])?
Answer: Its IC50 is 54 ± 3.1 µM.

Question: Which results are given for `Cc1cccc(NC(=O)CCc2nc3cc(Cl)ccc3[nH]c2=O)c1` [Compound 12, 3-(6-Chloro-1,2-dihydro-2-oxoquinoxalin-3-yl)-N-m-tolylpropanamide]?
Answer: IC50 (HCT-116 [1]; [8]): 28.4 ± 2.2 µM; IC50 (MCF-7 [2]; [9]): 24.6 ± 1.9 µM

Question: With `Cc1ccccc1NC(=O)CCc1nc2cc(Cl)ccc2[nH]c1=O` [Compound 13, 3-(6-Chloro-1,2-dihydro-2-oxoquinoxalin-3-yl)-N-o-tolylpropanamide] as the compound, how does the IC50 (HCT-116 [1]; [8]) read?
Answer: The IC50 was 22.2 ± 1.9 µM.

Question: What about the IC50 (MCF-7 [2]; [9]) of the same compound?
Answer: Its IC50 is 18.9 ± 1.4 µM.

Question: For `O=C(CCc1nc2cc(Cl)ccc2[nH]c1=O)Nc1ccc(C(=O)O)cc1` [Compound 16, 4-(3-(6-Chloro-1,2-dihydro-2-oxoquinoxalin-3-yl)propanamido)benzoic acid], which IC50 (HCT-116 [1]; [8]) is on record?
Answer: The IC50 was 75.1 ± 3.6 µM.

Question: And the “Cytotoxicity grade HCT-116” value (HCT-116 [1])?
Answer: The value was “weak (51–100 (weak))”.

Question: And the IC50 (MCF-7 [2]; [9])?
Answer: Its IC50 is 67.2 ± 3.5 µM.

Question: And the “Cytotoxicity grade MCF-7” value (MCF-7 [2])?
Answer: The value was “weak (51–100 (weak))”.

Question: What does the source list for `COc1cccc2c1C(=O)c1c(O)c3c(c(O)c1C2=O)C[C@@](O)(C(=O)CO)C[C@@H]3O[C@H]1C[C@H](N)[C@H](O)[C@H](C)O1` [DOX, Doxorubicin, reference compound]?
Answer: IC50 (HCT-116 [1]; [8]): 9.27 ± 0.3 µM; SI (HCT-116) (HCT-116 [1]): 0.72; IC50 (MCF-7 [2]; [9]): 7.43 ± 0.2 µM; SI (MCF-7) (MCF-7 [2]): 0.9; IC50 [3]: 6.72 ± 0.5 µM

Question: Which IC50 (HCT-116 [4]; [10]) does the source give for `CNC(=O)c1cc(Oc2ccc(NC(=O)Nc3ccc(Cl)c(C(F)(F)F)c3)cc2)ccn1` [Sorafenib] here?
Answer: Its IC50 is 18.6 ± 1.9 µM.

Question: And the IC50 (MCF-7 [5]; [10])?
Answer: Its IC50 is 16 ± 3.6 µM.

Question: Which BAX fold change (BAX) does the source give for `CN[C@@H]1C[C@H]2O[C@@](C)([C@@H]1OC)n1c3ccccc3c3c4c(c5c6ccccc6n2c5c31)C(=O)NC4` [Staurosporine] here?
Answer: The BAX fold change was 7.5517 fold change.

Question: And the BAX fold change (BAX; listed as staurosporine)?
Answer: Its BAX fold change is 7.55 fold change.

Question: What about the BCL2 fold change (BCL2) of the same compound?
Answer: The BCL2 fold change was 0.3248 fold change.

Question: And the BCL2 fold change (BCL2; listed as staurosporine)?
Answer: The BCL2 fold change was 0.33 fold change.

Question: Which results are given for `CCN(CC)CCNC(=O)c1c(C)[nH]c(/C=C2\C(=O)Nc3ccc(F)cc32)c1C` [Sunitinib]?
Answer: Caspase 3 (caspase-3; MCF-7 cells, control 47.88 ± 13.15): 384.53 ± 8.40 pg/mL; Caspase 3 Fld (caspase-3; vs control): 8.031 fold; p53 (p53; MCF-7 cells, control 22.19 ± 8.39): 278.34 ± 5.27 pg/mL; p53 Fld (p53; vs control): 12.543 fold; IC50 (HCT-116 [4]; [11]): 3.42 ± 0.5 µM; IC50 (MCF-7 [5]; [11]): 4.77 ± 0.2 µM
